Assay results collected from several papers.
Protocols differ between the studies behind these lines.
Target: BDNF/NT-3 growth factors receptor (NTRK2, Homo sapiens, UniProt Q16620)

COc1cc2ncnc(Nc3ccc(Oc4ccccc4)cc3C)c2cc1OC
inhibition (enzyme activity; inhibitor; 1 µM): 11%

CC/C(=N\NC(=O)NCc1cccc(O)c1)c1ccc(O)c(C)c1O
inhibition (enzyme activity; inhibitor; 0.1 µM): 2.2%

CCCS(=O)(=O)Nc1ccc(F)c(C(=O)c2c[nH]c3ncc(-c4ccc(Cl)cc4)cc23)c1F
inhibition (enzyme activity; inhibitor; 1 µM): < 10%

CN1CC(Oc2cnc(C#N)cc2-c2ccn3nc(NC(=O)C4CC4)cc3c2)C1
inhibition (enzyme activity; inhibitor; 1 µM): 4%

O=C(Nc1ccc(OC(F)(F)F)cc1)Nc1cccc(C(=O)Nc2ccc3[nH]ncc3c2)c1
inhibition (enzyme activity; inhibitor; FRET; 1 µM): 14.5%

CNC(=O)c1cc2c(Oc3ccc(NC(=O)C4(C(=O)Nc5ccc(F)cc5)CC4)cc3)ccnc2cc1OC
inhibition (enzyme activity; inhibitor; radiometric; 1 µM): 100%

O=C(Nc1cccc(Cl)c1)Nc1cccc(C(=O)Nc2ccc3[nH]ncc3c2)c1
inhibition (enzyme activity; inhibitor; FRET; 1 µM): 20.2%

CNC(=O)c1cc(Oc2ccc(NC(=O)Nc3ccc(Cl)c(C(F)(F)F)c3)cc2)ccn1
inhibition (cell-free assay; 0.3 µM): 14%

O=C(Nc1ccc(Cl)cc1)Nc1cccc(C(=O)Nc2ccc3[nH]ncc3c2)c1
inhibition (enzyme activity; inhibitor; FRET; 1 µM): 18.8%

COc1cc2ncnc(Nc3ccc(Oc4ccccc4)c(C)c3C)c2cc1OC
inhibition (enzyme activity; inhibitor; 1 µM): -3%
